# Screens (PubChem BioAssay)
# Fibroblast inh: blocks proliferation of human lung fibroblasts; LL 47 human lung fibroblast viability, ATP luminescence; hits give low values; 1.1% of 85,000 active; viability, % at 10 µM;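 active = viability at or below 50% in the single dose screen; inactive = viability above 50%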;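 note: compound exposure lasted 72 h before the ATP readout; 100% = median luminescence of untreated cell-only wells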
#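 Test system: LL 47 human lung fibroblasts / Quantity: 1,150 cells in each well / Medium: IMEM growth medium with 15% fetal bovine serum / Incubation: 72 h compound exposure at 37 °C after overnight plating / Detection: CellTiter-Glo luminescence measuring cellular ATP / Read-out: % viability versus median cells-only luminescence / Benchmarks: cell-only wells, no compound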
# H69AR growth 86K: blocks growth of human H69AR lung tumor cells; viability, % at 10 µM; H69AR lung tumor viability, ATP luminescence, 72 h; hits give low values; 6% of 85,000 active;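 active = viability at or below 40%; inactive = viability above 40%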;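 note: multidrug resistant small cell line overexpressing MRP-1 efflux transporter; 100% = mean luminescence of untreated control wells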
# Jurkat tox 60K: cytotoxic compounds reducing Jurkat cell viability | Jurkat E6.1 viability, ATP luminescence, 48 h | inhibition, % at 4 µM | 1.2% of 56,000 active;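 active = inhibition above the mean inhibition of all tested compounds plus 3 SD, cut at about 28% in these data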
# HUVEC prolif 384: human endothelial cell proliferation inhibition | HUVEC proliferation, CellTiter-Glo luminescence, 72 h; hits give low values | viability, % at 10 µM (by protocol) | 1.1% of 86,000 active | AID 648;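 active = viability at or below 30%; inactive = viability above 30%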;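 note: 100% = median luminescence of DMSO-only cell control wells on each plate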
# An asterisk follows results filed as active; . = no result given. Hits are enriched below; roughly 6.6% of the tested compounds scored in any of these assays.
SMILES,Fibroblast inh,H69AR growth 86K,Jurkat tox 60K,HUVEC prolif 384
CCCNC(=O)Cn1nc(C(F)(F)F)c2c1CCCC2,89,95,.,100
N#Cc1cccc(NC(=O)NCCc2c[nH]c3ccccc23)c1,109,64,27,85
CCOC(=O)/C(=N\Nc1ccccc1)c1csc(Nc2ccc(C)cc2)n1,79,3.3*,.,25*
Cc1ccc(Cn2c(=N)n(CC(O)COc3ccccc3)c3ccccc32)cc1 (centres undefined),22*,-0.1*,.,2.7*
Cc1cccc(-c2noc(CN(C(=O)C(c3ccccc3)c3ccccc3)C(C)C)n2)c1,82,75,.,97
COCCn1c(-c2ccc(OC(F)(F)C(F)C(F)(F)F)cc2)nc2c1c(=O)[nH]c(=O)n2CC(C)C (centres undefined),94,39*,.,105
Cc1cc(C)cc(NS(=O)(=O)c2ccc3[nH]cc(C(=O)NCc4ccco4)c(=O)c3c2)c1,58,69,48*,39
CCC(C)N(C(=O)CSc1nc(-c2ccccc2)cs1)C1CCS(=O)(=O)C1 (centres undefined),107,71,.,84
Nc1nc(CN2CCC(Cc3ccccc3)CC2)nc(Nc2ccccc2)n1,67,30*,.,60
Cc1csc(NC(=O)c2c(O)c3cccc4c3n(c2=O)CCC4)n1,96,36*,2,128
COc1ccc(N(C(=O)Cc2cccs2)C(C(=O)NC2CCCCC2)c2cccn2C)cc1 (centres undefined),86,78,.,78
CCc1nnc2n1N=C(c1ccc(-c3cc(Cl)ccc3Cl)o1)CS2,92,8.5*,.,104
CN(C)CCNC(=O)c1ccc(COc2ccc(Cl)cc2Cl)cc1,25*,1.4*,.,2.4*
Cc1ccc(-c2cc(C(=O)OCC(=O)Nc3cc(C)on3)c3ccccc3n2)c(C)c1,102,92,3,91
CCN1CCN(c2ncc3c(n2)CC(c2cc(OC)c(OC)c(OC)c2)CC3=O)CC1 (centres undefined),51,17*,80*,51
CCOC(=O)/C(=C\c1ccccc1)C(=O)c1cc(C(C)=O)c(Nc2ccccc2)s1,19*,2.1*,.,3.8*
CC(=O)Oc1c(S(=O)(=O)c2ccc(C)cc2)c(C)nn1C(C)(C)C,102,91,-8,108
Clc1ccc(C(c2ccccc2)N2CCNCC2)cc1 (centres undefined),88,37*,.,83
O=C(Nc1ccc(C(F)(F)F)cc1)c1cccnc1N1CCOCC1,83,39*,.,82
Cc1ccc(N(CC(O)COCc2ccco2)S(=O)(=O)c2ccc(C)cc2)cc1 (centres undefined),99,87,2,84
CCOc1ccc(S(=O)(=O)NCCC(=O)OC(C)C(=O)N2CCc3ccccc32)cc1 (centres undefined),93,55,10,91
CCOC(=O)c1[nH]c2ccc(F)cc2c1NC(=O)C(C)N1CCc2cc(OC)c(OC)cc2C1 (centres undefined),74,2.4*,21,60
O=C(Nc1cccc(Cl)c1)C1=Cc2cc(Cl)ccc2OC1,103,94,.,80
CCc1ccc(N(CC(=O)Nc2ccc(OC)cc2OC)S(C)(=O)=O)cc1,100,84,4,106
COc1ccc(N(C)S(=O)(=O)c2cccc(C(=O)Nc3ccc(-n4cnnn4)cc3)c2)cc1,.,46,12,67
SMILES,Fibroblast inh,H69AR growth 86K,Jurkat tox 60K,HUVEC prolif 384
C=CCn1c(SCC(=O)c2ccc(O)c(O)c2)nnc1-c1ccccc1OC,68,20*,6,76
Cc1ccc(NC(=O)CSc2nnc(-c3cccnc3)n2-c2ccc(C)cc2)cc1,98,27*,.,79
CCOC(=O)c1ccc(CNC(=O)CSc2nnnn2-c2ccc(Cl)cc2)o1,104,90,0,97
CCn1c(Sc2nc(C)nc3scc(-c4cccs4)c23)n[nH]c1=O,63,2.8*,14,81
COc1ccc(C2OC34CCCCC3C(C#N)(C#N)C2(C#N)C(=N)O4)cc1 (centres undefined),90,34*,.,96
CC(C)NC(=O)c1ccc2c(=O)n(Cc3ccco3)c(=S)[nH]c2c1,103,92,.,103
COc1ccc(C2OC(=O)c3ccccc3S2)cc1 (centres undefined),103,102,1,102
COc1ccccc1NC(=O)N(Cc1ccco1)Cc1cc2ccc(C)c(C)c2[nH]c1=O,55,17*,80*,59
Cc1ccc(S(=O)(=O)Cc2ccc(C(=O)N3CCN(c4cc(C)ccc4C)CC3)o2)cc1,73,17*,-7,62
CN1CCN(C2=C(Cl)C(=O)N(Cc3ccccc3)C2=O)CC1,91,39*,3,89
Cc1nn(-c2ccccc2)c2sc(C(=O)NC3CC3)cc12,90,95,.,91
Cc1ccccc1-n1c(SCC(=O)c2cc(C)n(C)c2C)nnc1-c1cccnc1,99,39*,.,110
COc1ccc(C2C3=C(CC(C)(C)CC3=O)Oc3ncn(CCO)c(=N)c32)cc1OC (centres undefined),102,92,4,106
CSc1nnc(Cn2c(=O)sc3ccccc32)n1-c1ccccc1,96,98,2,96
Cn1c(=O)[nH]c(=O)c2c1nc(CN1CCN(c3cccc(Cl)c3)CC1)n2CCc1ccccc1,85,2.8*,5,73
Cc1cccc(N2CCN(S(=O)(=O)c3ccc(S(=O)(=O)N4CCCC4)cc3)CC2)c1C,55,16*,.,65
CCN(CC)S(=O)(=O)c1cccc(-c2nnc(SC(C)C(=O)NCCC3=CCCCC3)o2)c1 (centres undefined),94,33*,5,79
O=c1[nH]c(Nc2nc3ccccc3o2)nc2c1CCCC2,5.6*,17*,-4,55
COCCN1C(=O)c2ccccc2C(C(=O)N2CCN(c3ccccc3)CC2)C1c1ccc(F)cc1 (centres undefined),93,68,.,97
O=C1CC(Sc2nnc(-c3ccccc3)o2)C(=O)N1c1ccccc1 (centres undefined),90,1.8*,1,106
Cc1ccc(CN(CC(=O)NC2CCCC2)C(=O)CSc2nnc(COc3ccccc3)o2)cc1,86,16*,.,48
COC(=O)c1ccc2c(c1)C(C)(C)C(/C=C/c1ccc(OC)c(OC)c1OC)=[N+]2C,6.5*,4.1*,.,5.3*
COc1ccc(-c2nc(-c3cccs3)c(-c3cccs3)[nH]2)cc1O,100,47,6,83
C=CCN1C=CC(=C/C=C(/C#N)C(=O)OCC)C=C1,96,86,.,97
COc1ccccc1NC(=O)c1oc2ccccc2c1NC(=O)c1cc(OC)c(OC)c(OC)c1,71,22*,-4,41
SMILES,Fibroblast inh,H69AR growth 86K,Jurkat tox 60K,HUVEC prolif 384
CCOC(=O)c1sc2ccc(S(=O)(=O)N3CC(C)CC(C)C3)cc2c1N (centres undefined),100,56,.,97
CS(=O)c1nc(-c2ccc(Br)cc2)cc(-c2ccccc2)c1C#N (centres undefined),6.6*,1.5*,100*,9.9*
Cc1cc(C)c2nc(C(F)(F)F)nc(N3CCN(C(=O)c4ccco4)CC3)c2c1,96,72,-3,68
Cn1ccnc1SCC(=O)c1ccc(Br)cc1,96,29*,-2,88
Cc1c(C#N)c(N=CN(C)C)c(C(=O)c2ccc(Br)cc2)n1-c1ccccc1,97,70,.,95
C=CCNc1nc(-c2sc(NC(C)=O)nc2C)cs1,82,52,.,62
